Scp-1 inhibitor: Scp-1 (human) phosphatase inhibition. Q9GZU7. Recombinant Scp1, phosphopeptide, malachite green phosphate absorbance. 340,000 compounds, 0.88% hits. AID 493091. inhibition, % at 20 µM;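 active = inhibition above about 50% at 20 µM, limit read from the data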;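 also: plate controls were DMSO wells with enzyme for no effect and wells lacking enzyme for full effect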
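Test system: SCP-1 catalytic domain; Buffer or medium: Acidic Tris acetate buffer with magnesium and detergent; Also added: Phosphorylated 17-residue peptide substrate; Compound: single 20 µM dose, 1% DMSO; Schedule: enzyme reaction 45 min at room temperature, colour 5 min, stabilisation 30 min; Signal: Phosphate-binding colour reagent, absorbance read at 630 nm.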
LMPTP inh: LMPTP (human) inhibition; 360,000 compounds, 0.22% hits; P24666; inhibition, % at 20 µM; recombinant LMPTP-A, OMFP fluorogenic substrate, fluorescence intensity; AID 651560;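 active = compounds that cut the enzyme signal by at least half of the control window in the single-dose screen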;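 also: plate controls were DMSO wells with enzyme plus substrate for no effect and substrate without enzyme for full effect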
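Assay system: LMPTP-A enzyme. Input: 0.625 nM LMPTP-A final. Probe or stimulus: 400 µM OMFP. Compound dosing: single 20 µM dose. Schedule: 50 min dark incubation at room temperature. Detection: fluorescence intensity of OMFP turnover product. Read-out: percent inhibition versus substrate-only and uninhibited controls. Benchmarks: no-enzyme low control, uninhibited high control.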
GRK2 inh: human GRK2 inhibition via aptamer displacement; 330,000 compounds, 0.59% hits; inhibition of aptamer binding, % at 10 µM; bead flow cytometry, FAM-aptamer displacement from GRK2;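 active = inhibition of aptamer binding above 40%, roughly 3 SD of noise, on plates passing a quality check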;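 also: median bead fluorescence of bound FAM aptamer so fluorescent compounds give negative values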
Target sequence (P25098 whole entry, looked up): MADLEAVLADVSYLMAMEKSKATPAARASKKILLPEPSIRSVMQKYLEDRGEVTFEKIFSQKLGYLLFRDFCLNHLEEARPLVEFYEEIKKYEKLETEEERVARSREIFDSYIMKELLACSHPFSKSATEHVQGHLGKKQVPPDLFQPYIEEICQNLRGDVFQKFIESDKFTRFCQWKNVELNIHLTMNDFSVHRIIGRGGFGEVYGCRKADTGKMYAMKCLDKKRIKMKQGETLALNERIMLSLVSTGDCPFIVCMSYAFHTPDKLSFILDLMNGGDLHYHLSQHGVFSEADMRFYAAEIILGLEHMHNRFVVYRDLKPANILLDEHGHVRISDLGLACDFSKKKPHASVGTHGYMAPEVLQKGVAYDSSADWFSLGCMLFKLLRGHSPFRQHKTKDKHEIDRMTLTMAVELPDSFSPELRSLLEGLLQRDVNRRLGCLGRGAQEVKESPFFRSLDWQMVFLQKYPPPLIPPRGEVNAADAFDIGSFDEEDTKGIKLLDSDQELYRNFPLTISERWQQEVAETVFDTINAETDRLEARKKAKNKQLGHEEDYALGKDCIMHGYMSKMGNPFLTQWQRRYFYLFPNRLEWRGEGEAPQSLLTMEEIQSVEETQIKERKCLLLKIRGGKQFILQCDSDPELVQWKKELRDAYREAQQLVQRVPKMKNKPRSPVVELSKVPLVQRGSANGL
DNMT1 block: inhibitors of human DNMT1; DNMT1 molecular beacon, Hinp1I cleavage, fluorescence; AID 588458; P26358; 360,000 compounds, 0.83% hits; inhibition (reported as % activation of signal), % at 10 µM; in the data active = inhibition above about 50%
STEP inh: inhibitors of human striatal-enriched phosphatase STEP. 360,000 compounds, 0.25% hits. recombinant STEP, OMFP fluorogenic substrate, fluorescence. inhibition, % at 20 µM. AID 588621;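 active = inhibition at 20 µM, scaled per plate between control wells, above about 37%, limit read from the data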;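 also: 0% = DMSO with enzyme and substrate and 100% = substrate only without enzyme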
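Material: STEP (striatal-enriched tyrosine phosphatase) enzyme, cell-free | Medium: 50 mM Bis-Tris pH 6.0 with 2.5 mM DTT and 0.005% Tween 20 | Read-out: Percent inhibition scaled to no-enzyme and uninhibited-enzyme controls, plate-pattern corrected | Signal: Fluorescence read at 480 nm ex / 540 nm em | Times: 20 min reaction, room temperature, in the dark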
SUMO1 PPI mod: modulators of human SUMO1-mediated protein-protein interactions | P63165 | SUMO1 binding to a labelled peptide, TR-FRET, 1 h | inhibition, % at 20 µM | 360,000 compounds, 0.33% hits; in the data active = inhibition above about 37%
The depositor's hits bear a star; x = no result given. Sampled rows, rich in hits. Any-hit rate of the full collection: about 2.1%.

SMILES | Scp-1 inhibitor | LMPTP inh | GRK2 inh | DNMT1 block | STEP inh | SUMO1 PPI mod
O=S(=O)(c1ccccc1)c1nnn2c1nc(NC1CCN(Cc3ccccc3)CC1)c1ccccc12 | 0 | 66* | 0 | -1 | 7 | -66
CCOc1ccc(CCN2C(=S)N([C@@H](Cc3ccc(O)cc3)CN3CCC[C@@H]3CN3C(=S)NC[C@@H]3CC(C)C)C[C@@H]2CC(C)C)cc1 | x | 1 | x | -26 | 15 | 15
O=C(/C=C/c1ccco1)NC(=S)Nc1cccc(C(=O)O)c1 | 64* | 0 | 29 | 38 | 15 | 2
Cc1nc(-c2ccc(S(=O)(=O)Oc3ccccc3Cl)s2)cs1 | -13 | 5 | 0 | -2 | 1 | -6
CCCCCCC(=O)Nc1ccc(C(=O)N/N=C/c2cccnc2)cc1 | 25 | 0 | 0 | -2 | 13 | -7
CCC(Oc1ccccc1)C(=O)Nc1nnc(S(=O)(=O)N2CCCCC2)s1 (stereo not given) | -2 | -1 | 1 | 1 | -5 | 5
CCN(CC)S(=O)(=O)c1ccc(-c2nnc(SCC(=O)N3CCOCC3)o2)cc1 | -3 | -2 | 3 | 4 | 2 | 2
CC(OC(=O)c1ccccn1)C(=O)Nc1ccc2c(c1)OCCO2 (stereo not given) | -1 | -1 | 0 | 2 | 1 | 4
COc1ccccc1NC(=O)c1cc(=O)[nH]c2ccccc12 | -10 | -1 | 0 | -16 | 4 | 1
CCc1ccc2[nH]c3nc(N/N=C/c4ccc(O)cc4O)nnc3c2c1 | -3 | 1 | 3 | 62* | 1 | 11
O=C(NC1CCCC1)c1ccc2nc(-c3ccco3)c(-c3ccco3)nc2c1 | 79* | 56* | 8 | 113* | 11 | 36
CCc1ccc(CN2CCCC(C(=O)N3CCCCC3)C2)cc1 (stereo not given) | -3 | -1 | 0 | 0 | -1 | 8
O=c1c2ccccc2[nH]c2ccc(O)cc12 | 61* | 7 | 7 | 33 | 8 | 5
COc1ccc(CNC(=O)c2noc3c2CCCCC3)cc1 | -11 | -1 | 0 | 2 | -4 | 4
C[C@@H](CN1C(=O)C(=O)NC[C@@H]1Cc1ccc(O)cc1)NC(=O)Cc1ccccc1 | -3 | 3 | 0 | -4 | 14 | 42*
CCC(=O)c1ccc(OCC(=O)OCC(=O)N2CCCc3ccccc32)cc1 | -9 | -1 | 0 | -1 | -1 | 7
O=C(NC1CCN(Cc2ccccc2)CC1)C(NS(=O)(=O)c1cccc2nsnc12)c1ccccc1 (stereo not given) | -1 | 0 | 0 | -1 | -4 | -22
O=C(CCCN1C(=O)/C(=C\c2ccco2)SC1=S)Nc1ccc2ccccc2c1 | -4 | 8 | 3 | -7 | 1 | 6
COc1ccc(NC(=O)CN(C)C(=O)c2cccc(Oc3ccccc3)c2)cc1 | -10 | 0 | 0 | -2 | 0 | 2
CC(=O)c1cccc(NC(=O)c2cccc(N3C(=O)c4ccccc4C3=O)c2)c1 | 49 | 3 | 0 | 0 | 6 | 61*
COc1cccc(C2C(C(C)=O)=C(C)Nc3ncnn32)c1 (stereo not given) | -9 | -1 | 0 | 1 | -2 | 38*
CC(/C=C1\SC(=S)N(CCCC(=O)Nc2ccc(C(=O)O)cc2)C1=O)=C\c1ccccc1 | -11 | 49* | 5 | 48 | 2 | 9
O=C(Nc1ccc(Br)cc1)N1CCCC(O)C1 (stereo not given) | -6 | -1 | 56* | -1 | -5 | -1
CC(C)Oc1ccc(C(=O)Nc2ccc(N3CCCC3)cc2)cc1 | 3 | 5 | 0 | 53* | -4 | -34
CCC/C=N/NC(=O)c1ccccc1O | -1 | -2 | 0 | 5 | -2 | 1
SMILES | Scp-1 inhibitor | LMPTP inh | GRK2 inh | DNMT1 block | STEP inh | SUMO1 PPI mod
COCC(=O)N1CCC(Oc2ccc(C(=O)NCc3cnc(C)cn3)cc2)CC1 | -10 | -1 | 1 | 0 | 1 | 2
CCCCCN(C(=O)CCC(=O)OCc1ccccc1C(F)(F)F)c1c(N)n(CCCC)c(=O)[nH]c1=O | -7 | -4 | 47* | -4 | -1 | 5
Cc1noc(C)c1COc1ccc(C(=O)OCC(=O)NCc2ccccc2Cl)cc1 | -10 | 0 | 4 | -2 | 1 | 1
COc1ccc(CCn2c(NN)nc3c2c(=O)[nH]c(=O)n3C)cc1 | 20 | 7 | 0 | 75* | 28 | -10
COc1ccc(/C=C/C(=O)Nc2cccc(C(C)=O)c2)cc1 | -13 | -1 | 88* | -15 | 2 | -12
COc1ccccc1NS(=O)(=O)c1cccc(C(=O)N/N=C/c2ccc3c(c2)OCCO3)c1 | 2 | 1 | 3 | -5 | 1 | 2
COC(=O)C1=C(C)N(CC2CC2)C(=O)N[C@H]1c1ccccc1 | 4 | 1 | 0 | 12 | -1 | 0
CC(C)C[C@@H](CNCC(=O)[C@H](CC(C)C)NC(=O)c1[nH]cnc1C(=O)N[C@@H](C)CN)NC(=O)c1nc[nH]c1C(=O)N[C@@H](Cc1ccccc1)C(=O)O | 15 | -2 | x | 4 | -1 | 1
O=C(CSc1n[nH]c(=O)[nH]c1=O)Nc1cccc(S(=O)(=O)N2CCOCC2)c1 | 3 | -2 | 5 | -5 | 1 | 1
COC(=O)C(C)N1C(=O)S/C(=C\c2ccc(-c3ccc(C(=O)O)cc3C)o2)C1=O (stereo not given) | 64* | 2 | 3 | 19 | 8 | -3
CCOC(=O)N1CCC(NC(=O)C(NS(=O)(=O)c2cccc3nsnc23)c2ccccc2)CC1 (stereo not given) | -6 | -1 | 0 | 1 | 1 | 46*
CN(C)c1cc(Nc2ccc(O)cc2)c([N+](=O)[O-])c2nonc12 | -7 | -1 | 1 | 25 | 0 | -28
CCOC(=O)C1CCCN(S(=O)(=O)c2ccc3c(c2)N(C)C(=O)CC(=O)N3C)C1 (stereo not given) | -2 | -1 | 2 | 0 | -2 | 3
NC(=S)Cc1nc(-c2ccccc2)cs1 | 4 | 0 | 2 | 50* | 4 | -2
C/C(N)=C(/C#N)C(=O)COc1ccc(Cl)cc1Cl | -7 | 3 | 0 | -3 | -3 | 61*
Cc1ccc2[nH]c3ccccc3c(=O)c2c1 | -9 | 1 | 11 | 10 | 5 | -23
CC(=Cc1ccccc1)C=C1SC(=S)N(CCCC(=O)Nc2ccc(C(=O)O)cc2)C1=O | x | 61* | x | 10 | -1 | -2
CC(C(=O)O)N1C(=O)/C(=C/C=C/c2ccco2)SC1=S (stereo not given) | 79* | 78* | 98* | 83* | 99* | 100*
CC(C)[C@H](NC(=O)OCc1ccccc1)C(=O)OCC(=O)NCc1ccco1 | 59* | -1 | x | 19 | -1 | 2
CCOC(=O)c1cc(-c2cc3ccccc3o2)nc2c1c(=O)[nH]c(=O)n2CCOC | -3 | -1 | 2 | 8 | 1 | -4
CC(CCC(C)C(C)(C)C)[C@@H]1CC[C@H]2C3C[C@H](OS(O)(=S)=S)[C@H]4C[C@H](OS(O)(=S)=S)[C@@H](OS(O)(=S)=S)C[C@]4(C)[C@H]3CC[C@]12C (stereo not given in full) (tested in a mixture with another compound) | 25 | 81* | 3 | -167 | 31 | 45*

Compound activity from PubChem.
